Results from ChEMBL document CHEMBL4265978, “In search of constrained FTY720 and phytosphingosine analogs as dual acting anticancer agents targeting metabolic and epigenetic pathways” (Eur J Med Chem, 2018).
Active and inactive are the calls of the source. The rule behind the calls is not given here.

How the values were obtained:
FL5.12 [1] = assay: Downregulation of CD98 expression in mouse FL5.12 cells at 2.5 uM after 3 hrs by DAPI staining-based FACS analysis relative to control; format: functional
In short: (§1)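 FL5.12 cells plated at 225-250,000/mL and treated 3 h. 150-200,000 cells stained in triplicate on ice for 30 min with PE-anti-mouse CD98, with PE rat IgG2a κ as isotype control. Read by flow cytometry, gated on viable cells (DAPI exclusion or scatter). Loss given as mean of at least 2 biological replicates.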

FL5.12 [2] = assay: Downregulation of CD98 expression in mouse FL5.12 cells at 10 uM after 3 hrs by DAPI staining-based FACS analysis relative to control; format: functional; in short: as §1
FL5.12 [3] = assay: Cytotoxicity against mouse FL5.12 cells assessed as vacuole formation at 40 uM after 3 hrs by […]; format: functional, cell-based
In short: (§2)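 FL5.12 cells treated at 200,000/mL for 3 h, then imaged at 100× by brightfield/DIC. At least 5 images per condition, at least 2 biological replicates. Two researchers scored each replicate independently: 0 no vacuoles, + some cells, ++ most cells with at least 1 vacuole, +++ all cells heavily vacuolated.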

FL5.12 [4] = assay: Cytotoxicity against mouse FL5.12 cells assessed as vacuole formation at 10 uM after 3 hrs by […]; format: functional, cell-based; in short: as §2
FL5.12 [5] = assay: Cytotoxicity against mouse FL5.12 cells assessed as vacuole formation at 2.5 uM after 3 hrs by […]; format: functional, cell-based; in short: as §2
FL5.12 [6] = assay: Cytotoxicity against mouse FL5.12 cells after 48 hrs by DAPI or propidium iodide staining-based flow cytometric analysis; format: functional, cell-based; details: FL5.12, 48 h
In short: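 FL5.12 (murine hematopoietic, IL-3-dependent) cells treated at 25,000/mL; viability read at 48 h by DAPI or propidium iodide dye exclusion on flow cytometry. IC50 fitted, reported with 95% confidence interval.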

FL5.12 [7] = assay: Downregulation of CD98 expression in mouse FL5.12 cells at 40 uM after 3 hrs by DAPI staining-based FACS analysis relative to control; format: functional; in short: as §1

Row | SMILES | Activity (FL5.12 [1]) [%] | Activity (FL5.12 [2]) [%] | Activity (FL5.12 [3]) | Activity (FL5.12 [4]) | Activity (FL5.12 [5]) | IC50 (FL5.12 [6]) [µM] | Activity (FL5.12 [7]) [%]
1 | CCCCCCCCc1ccc([C@@H]2CC[C@H]3C[C@H](CO)CN32)cc1.Cl | 0 | 32 | Active | inactive | inactive | 12.2 | 68
2 | CCCCCCCCc1ccc([C@H]2CCN[C@@H]2CO)cc1 | 41 | 66 | – | Active | Active | 2.1 | –
3 | CCCCCCCCc1ccc(CCC(N)(CO)CO)cc1 [FINGOLIMOD] | 30 | 63 | – | Active | Active | 2.1 | –
4 | CCCCCCCCc1ccc(CC[C@@H]2CCCN2)cc1.Cl | 41 | 63 | – | Active | Active | 2.8 | –
5 | CC(=O)CCCCCCc1ccc([C@H]2CCN[C@@H]2CO)cc1.Cl | -15 | -8 | inactive | inactive | – | 15.1 | 23
6 | CCCCCCCCc1ccc(C[C@@H]2C[C@@H](O)CN2)cc1 | 40 | 63 | – | Active | Active | 2.2 | –
7 | CCCCCCCCc1ccc(C(=O)[C@@H]2C[C@@H](O)CN2)cc1.Cl | 2 | 9 | Active | – | inactive | 28.1 | 48
8 | Cl.OC[C@H]1NCC[C@@H]1c1ccc(CCCOCc2ccccc2)cc1 | 11 | 14 | inactive | inactive | – | 10.9 | 51
9 | CCCCCCCCc1ccc(C(=O)CC[C@H]2C[C@H](CO)CN2)cc1.Cl | 8 | 46 | – | Active | inactive | 4 | –
10 | O=C(CCCCCCC(=O)Nc1ccccc1)NO | – | – | – | Active | – | – | –
11 | CCCCCCCCc1ccc(C(=O)C[C@@H]2C[C@@H](O)CN2)cc1.Cl | 22 | 46 | – | Active | Active | 2.1 | –
12 | Cc1nc(/C=C/CCCCCc2ccc([C@H]3CCN[C@@H]3CO)cc2)co1.Cl | 5 | 18 | inactive | inactive | – | 10.2 | 61
13 | CCCCCCCCc1ccc(C(C[C@@H]2CCCN2)OC)cc1.Cl (stereo not given in full) | 16 | 58 | – | Active | inactive | 3 | –
14 | CCCCCCCCc1ccc(C(=O)CC[C@@H]2C[C@@H](O)CN2)cc1.Cl | 15 | 52 | – | Active | Active | 2.1 | –
15 | Cc1nc(CCCCCCCc2ccc([C@H]3CCN[C@@H]3CO)cc2)co1.Cl | 5 | 33 | inactive | inactive | – | 8.4 | 61
16 | CCCCCCCCc1ccc(C(=O)[C@@H]2C[C@@H](OP(=O)(O)O)CN2)cc1.Cl | – | 3 | inactive | inactive | inactive | 12.9 | -8
17 | CCCCCCCCc1ccc(C(=O)C[C@@H]2CCCN2)cc1.Cl | 28 | 57 | – | Active | Active | 2.5 | –
18 | CCCCCCCCc1ccc(C(=O)[C@H]2C[C@H](OP(=O)(O)O)CN2)cc1.Cl | – | -9 | inactive | inactive | inactive | 12.8 | 0
